Measurements: ChEMBL document CHEMBL1153403, “Design, synthesis, and evaluation of novel fluoroquinolone-aminoglycoside hybrid antibiotics” (J Med Chem, 2009)
Converted amounts (≈) assume the structure as drawn.

Assays:
Escherichia coli [1] = assay: Antibacterial activity against Escherichia coli R477-100 by double-microdilution method; format: functional
Escherichia coli [2] = assay: Antibacterial activity against Escherichia coli ATCC 25922 by double-microdilution method; format: functional
Escherichia coli [3] = assay: Antibacterial activity against kanamycin-resistant Escherichia coli AG100B expressing aminoglycosides resistant APH(3')-1 enzyme by double-microdilution method; format: functional
Escherichia coli [4] = assay: Antibacterial activity against kanamycin-resistant Escherichia coli AG100A expressing aminoglycosides resistant APH(3')-1 enzyme by double-microdilution method; format: functional
Bacillus subtilis = assay: Antibacterial activity against aminoglycosides-susceptible Bacillus subtilis ATCC 6633 by double-microdilution method; format: functional
Staphylococcus aureus = assay: Antibacterial activity against methicillin-resistant Staphylococcus aureus ATCC 43300 by double-microdilution method; format: functional
Escherichia coli [5] = assay: Antibacterial activity against Escherichia coli XL1-blue by double-microdilution method; format: functional
Escherichia coli [6] = assay: Antibacterial activity against aminoglycosides-resistant Escherichia coli XL1-blue harboring pSF815 expressing AAC(6')-APH(2'') enzyme by double-microdilution method; format: functional
Escherichia coli [7] = assay: Resistance index, MIC for aminoglycosides-resistant Escherichia coli XL1-blue harboring pSF815 expressing AAC(6')-APH(2'') enzyme to MIC for Escherichia coli XL1-blue; format: functional
How it was run: (§1)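 Ratio of MIC on the plasmid-bearing resistant strain to MIC on its background strain (pETSACG1 vs BL21; pET9d or pSF815 vs XL1 blue). MICs by NCCLS double microdilution from starting concentrations of 384 and 1.5 µg/mL, in duplicate, two to four experiments.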

Escherichia coli [8] = assay: Antibacterial activity against aminoglycosides-resistant Escherichia coli XL1-blue harboring pET9d expressing APH(3')-1a enzyme by double-microdilution method; format: functional
Escherichia coli [9] = assay: Resistance index, MIC for aminoglycosides-resistant Escherichia coli XL1-blue harboring pET9d expressing APH(3')-1a enzyme to MIC for Escherichia coli XL1-blue; format: functional; how it was run: as §1
Escherichia coli [10] = assay: Antibacterial activity against Escherichia coli BL21 by double-microdilution method; format: functional
Escherichia coli [11] = assay: Antibacterial activity against aminoglycosides-resistant Escherichia coli BL21 harboring pETSACG1 expressing APH(3')-3a enzyme by double-microdilution method; format: functional
Escherichia coli [12] = assay: Resistance index, MIC for aminoglycosides-resistant Escherichia coli BL21 harboring pETSACG1 expressing APH(3')-3a enzyme to MIC for Escherichia coli BL21; format: functional; how it was run: as §1
[13] = Activity at aminoglycoside 3'-phosphotransferase 3a
[14] = Ratio of kcat/km for aminoglycoside 3'-phosphotransferase 3a
[15] = Inhibition of Escherichia coli DNA gyrase assessed as reduction in relaxed pBR322 DNA supercoiling activity after 1 hr by electrophoresis
How it was run: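 Supercoiling of relaxed pBR322 (12.5 ng/µL) by E. coli DNA gyrase in 35 mM Tris-Cl pH 7.5 with 24 mM KCl, 4 mM MgCl₂, 2 mM DTT, 1.8 mM spermidine, 1 mM ATP, 6.5% glycerol and 0.1 mg/mL BSA. Incubated 37 °C for 1 h, stopped with loading dye plus chloroform/isoamyl alcohol, and resolved on 1% agarose. IC50 is the concentration halving activity versus drug-free control.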

[16] = Inhibition of Escherichia coli topoisomerase 4 assessed as reduction in supercoiled pBR322 DNA relaxation activity after 30 mins by electrophoresis
How it was run: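 E. coli TopoIV relaxation of supercoiled pBR322 in 40 mM HEPES-KOH pH 7.6 with 100 mM potassium glutamate, 10 mM Mg(OAc)₂, 10 mM DTT, 1 mM ATP and 50 µg/mL albumin. Incubated 37 °C for 30 min, stopped with EDTA, loading dye and chloroform/isoamyl alcohol, then run on 1% agarose. Supercoiled DNA percentage was quantified from gel images. IC50 is the 50% reduction versus drug-free control.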

Escherichia coli [17] = assay: Inhibition of protein synthesis in Escherichia coli S30 extracts assessed as luciferase activity after 1 hr by coupled transcription/translation assay; format: functional; details: Escherichia coli, 1 h; read-out: IC50
How it was run: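 Coupled transcription/translation of the pBESTluc plasmid in E. coli S30 extract with varying compound concentrations, 37 °C for 60 min. Reactions were cooled on ice, diluted in Tris-phosphate pH 7.8 reagent, and luciferase luminescence was read immediately after substrate addition. IC50 came from concentration-response curves fitted to at least two independent experiments.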

SMILES: NC[C@@H]1O[C@H](O[C@H]2[C@@H](O)[C@H](O[C@@H]3[C@@H](O)[C@H](N)C[C@H](N)[C@H]3O[C@H]3O[C@H](CN)[C@@H](O)[C@H](O)[C@H]3N)O[C@@H]2CO)[C@H](N)[C@@H](O)[C@@H]1O [FRAMYCETIN]
- MIC (Escherichia coli [1]): 24 µg/mL (≈ 39 µM)
- MIC (Escherichia coli [2]): 48 µg/mL (≈ 78.1 µM)
- MIC (Escherichia coli [3]): 384 µg/mL (≈ 625 µM)
- MIC (Escherichia coli [4]): 96 µg/mL (≈ 156 µM)
- MIC (Bacillus subtilis): 1.5 µg/mL (≈ 2.44 µM)
- MIC (Staphylococcus aureus): 384 µg/mL (≈ 625 µM)
- MIC (Escherichia coli [5]): 6 µg/mL (≈ 9.76 µM)
- MIC (Escherichia coli [6]): > 384 µg/mL
- Ratio (Escherichia coli [7]): >64
- MIC (Escherichia coli [8]): 96 µg/mL (≈ 156 µM)
- Ratio (Escherichia coli [9]): 16
- MIC (Escherichia coli [10]): 6 µg/mL (≈ 9.76 µM)
- MIC (Escherichia coli [11]): 48 µg/mL (≈ 78.1 µM)
- Ratio (Escherichia coli [12]): 8
- Km [13]: 5.7 µM
- kcat [13]: 2.4 s⁻¹
- kcat/Km [14]: 42 ×10⁴ /M/s
- IC50 [15]: Not Active
- IC50 [16]: Not Active
- IC50 (Escherichia coli [17]): 10.5 µM

SMILES: NC[C@@H]1O[C@H](O[C@H]2[C@@H](O)[C@H](O[C@@H]3[C@@H](O)[C@H](N)C[C@H](N)[C@H]3O[C@H]3O[C@H](CN)[C@@H](O)[C@H](O)[C@H]3N)O[C@@H]2C(=O)NCc2cn(CC(O)CN3CCN(c4cc5c(cc4F)c(=O)c(C(=O)O)cn5C4CC4)CC3)nn2)[C@H](N)[C@@H](O)[C@@H]1O (stereo partly specified)
- MIC (Escherichia coli [1]): 6 µg/mL (≈ 5.47 µM)
- MIC (Escherichia coli [2]): 3 µg/mL (≈ 2.74 µM)
- MIC (Escherichia coli [3]): 12 µg/mL (≈ 10.9 µM)
- MIC (Escherichia coli [4]): 0.75 µg/mL (≈ 0.684 µM)
- MIC (Bacillus subtilis): 3 µg/mL (≈ 2.74 µM)
- MIC (Staphylococcus aureus): 12 µg/mL (≈ 10.9 µM)
- MIC (Escherichia coli [5]): 6 µg/mL (≈ 5.47 µM)
- MIC (Escherichia coli [6]): 48 µg/mL (≈ 43.8 µM)
- Ratio (Escherichia coli [7]): 8
- MIC (Escherichia coli [8]): 12 µg/mL (≈ 10.9 µM)
- Ratio (Escherichia coli [9]): 2
- MIC (Escherichia coli [10]): 0.2 µg/mL (≈ 0.182 µM)
- MIC (Escherichia coli [11]): 0.2 µg/mL (≈ 0.182 µM)
- Ratio (Escherichia coli [12]): 1
- Km [13]: 86.8 µM
- kcat [13]: 2.5 s⁻¹
- kcat/Km [14]: 2.9 ×10⁴ /M/s

SMILES: NC[C@@H]1O[C@H](O[C@H]2[C@@H](O)[C@H](O[C@@H]3[C@@H](O)[C@H](N)C[C@H](N)[C@H]3O[C@H]3O[C@H](CN)[C@@H](O)[C@H](O)[C@H]3N)O[C@@H]2C(=O)Nc2ccc(-c3cn(Cc4ccc(CN5CCN(c6cc7c(cc6F)c(=O)c(C(=O)O)cn7C6CC6)CC5)cc4)nn3)cc2)[C@H](N)[C@@H](O)[C@@H]1O
- MIC (Escherichia coli [1]): 1.5 µg/mL (≈ 1.25 µM)
- MIC (Escherichia coli [2]): 3 µg/mL (≈ 2.49 µM)
- MIC (Escherichia coli [3]): 3 µg/mL (≈ 2.49 µM)
- MIC (Escherichia coli [4]): 0.75 µg/mL (≈ 0.623 µM)
- MIC (Bacillus subtilis): 1.5 µg/mL (≈ 1.25 µM)
- MIC (Staphylococcus aureus): 3 µg/mL (≈ 2.49 µM)
- MIC (Escherichia coli [5]): 3 µg/mL (≈ 2.49 µM)
- MIC (Escherichia coli [6]): 24 µg/mL (≈ 19.9 µM)
- Ratio (Escherichia coli [7]): 8
- MIC (Escherichia coli [8]): 3 µg/mL (≈ 2.49 µM)
- Ratio (Escherichia coli [9]): 1
- MIC (Escherichia coli [10]): 0.4 µg/mL (≈ 0.332 µM)
- MIC (Escherichia coli [11]): 0.4 µg/mL (≈ 0.332 µM)
- Ratio (Escherichia coli [12]): 1
- IC50 ([15]; read-out: IC50): 0.085 µM
- IC50 ([16]; read-out: IC50): 0.55 µM
- IC50 (Escherichia coli [17]): 16.7 µM

SMILES: NC[C@@H]1O[C@H](O[C@H]2[C@@H](O)[C@H](O[C@@H]3[C@@H](O)[C@H](N)C[C@H](N)[C@H]3O[C@H]3O[C@H](CN)[C@@H](O)[C@H](O)[C@H]3N)O[C@@H]2COCc2cn(CCN3CCN(c4cc5c(cc4F)c(=O)c(C(=O)O)cn5C4CC4)CC3)nn2)[C@H](N)[C@@H](O)[C@@H]1O
- MIC (Escherichia coli [1]): 3 µg/mL (≈ 2.85 µM)
- MIC (Escherichia coli [2]): 3 µg/mL (≈ 2.85 µM)
- MIC (Escherichia coli [3]): 12 µg/mL (≈ 11.4 µM)
- MIC (Escherichia coli [4]): 0.38 µg/mL (≈ 0.361 µM)
- MIC (Bacillus subtilis): 0.75 µg/mL (≈ 0.712 µM)
- MIC (Staphylococcus aureus): 6 µg/mL (≈ 5.7 µM)
- MIC (Escherichia coli [5]): 3 µg/mL (≈ 2.85 µM)
- MIC (Escherichia coli [6]): 12 µg/mL (≈ 11.4 µM)
- Ratio (Escherichia coli [7]): 4
- MIC (Escherichia coli [8]): 12 µg/mL (≈ 11.4 µM)
- Ratio (Escherichia coli [9]): 4
- MIC (Escherichia coli [10]): 0.2 µg/mL (≈ 0.19 µM)
- MIC (Escherichia coli [11]): 0.2 µg/mL (≈ 0.19 µM)
- Ratio (Escherichia coli [12]): 1
- IC50 ([15]; read-out: IC50): 0.041 µM
- IC50 ([16]; read-out: IC50): 7.9 µM
- IC50 (Escherichia coli [17]): 18.1 µM
